The list is not random: actives were taken first. Their share in the collection is about 3.6%.
NR3A LBD binder = modulators (binders) of human NR3A ligand-binding domain. actives 2.5% (n = 340,000). NR3A LBD differential scanning fluorimetry, Tm shift; 0% = protein alone, 100% = glycine-bound protein. Tm shift relative to glycine control, % at 25 µM. AID 1259313;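 active = melting temperature shift of at least 10% of the positive control shift, at one fixed dose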
FID counter = displaces DNA intercalator in HCV helicase counter-screen | inhibition, % at 7.9 µM | AID 1845 | DNA fluorescent intercalator displacement, fluorescence | actives 0.17% (n = 290,000); in the data active = inhibition above about 37%;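 note: 0% = vehicle and 100% = reference compound; higher means more ethidium bromide displaced from hairpin DNA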
FGF22 binding = FGF22 (human) thermal shift binding | Q9HCT0 | recombinant FGF22 thermal shift, SYPRO orange fluorescence; percent of sucrose octasulfate shift, DMSO zero | activity (Tm shift, normalised), % at 9.99 µM | actives 1.5% (n = 340,000) | AID 651658;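 active = mean Tm shift, scaled 0 neutral to 100 positive control, at about 1.3% or above, every replicate too, limit read from the data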
Target sequence (Q9HCT0 whole entry, looked up): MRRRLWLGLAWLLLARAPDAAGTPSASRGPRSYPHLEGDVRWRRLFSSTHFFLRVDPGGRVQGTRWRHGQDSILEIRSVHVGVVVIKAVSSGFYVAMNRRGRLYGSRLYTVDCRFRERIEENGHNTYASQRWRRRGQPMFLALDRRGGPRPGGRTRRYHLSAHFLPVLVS
HCV NS3 hel inh = inhibitors of Hepatitis C virus NS3 helicase | NS3 helicase DNA unwinding, Cy5 molecular beacon fluorescence | inhibition, % at 10.9 µM | actives 0.56% (n = 290,000);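 active = inhibition above the mean of all tested compounds plus 3 SD, set per campaign, cut at about 35% in these data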;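 note: 0% = DMSO wells and 100% = thioflavine S control wells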
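Material: hepatitis C virus NS3 helicase domain fragment enzyme; measured by: Cy5 fluorescence, 0 and 60 min reads; control set: DMSO and thioflavine S; incubation: 60 min unwinding reaction at 25 °C after ATP addition; read-out basis: % inhibition from 60/0 min fluorescence ratio, DMSO 0%, thioflavine S 100%; repeats: singlicate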
EBNA-1 inh = blocks EBNA-1 binding to DNA; EBNA-1 DNA binding, fluorescence polarization; inhibition, % at 14.8 µM; actives 0.34% (n = 300,000); in the data active = inhibition above about 28%
ZTA counter = ZTA (EBV) inhibition in EBNA-1 counter-screen. P03206. ZTA-DNA binding, fluorescence polarization. inhibition, % at 11 µM. actives 0.15% (n = 320,000). AID 2234; in the data active = inhibition above about 33%
Target sequence (P03206 whole entry, looked up): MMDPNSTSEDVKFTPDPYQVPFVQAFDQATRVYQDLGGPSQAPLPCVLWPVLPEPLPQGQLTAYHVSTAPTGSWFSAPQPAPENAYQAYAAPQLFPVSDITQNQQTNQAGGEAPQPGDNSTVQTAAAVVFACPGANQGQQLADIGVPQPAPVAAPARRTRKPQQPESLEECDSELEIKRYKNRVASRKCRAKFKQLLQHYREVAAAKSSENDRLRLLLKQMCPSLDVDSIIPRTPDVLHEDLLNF
* marks the source's active call; other numbers are inactive results; nt = no result given; ! = not confirmed by another sample.

SMILES	NR3A LBD binder	FID counter	FGF22 binding	HCV NS3 hel inh	EBNA-1 inh	ZTA counter
Cc1cccc(C2=NN(c3ccccc3)[C@@H](C(=O)N3CCOC3=O)[C@@H]2c2ccc(Cl)cc2)c1	10.6*	nt	0.1	nt	nt	nt
O=C(O)c1ccc(Cl)cc1Nc1nc2cc(Cl)ccc2o1	13.5*	15.3	nt	-34.6	-4.0	-13.0
CO[C@H]1CN(C)C(=O)c2ccc(NS(=O)(=O)c3ccccc3)cc2OC[C@H](C)N(Cc2cccnc2)C[C@@H]1C	nt	nt	-0.4	nt	nt	nt
CC1C/C(=C\c2cccnc2)C(=O)/C(=C/c2cccnc2)C1 (stereo not given)	-7.1	-16.5	nt	6.1	-7.7	44.3*
O=S(=O)(NCCc1c[nH]c2ccccc12)c1ccccc1	-9.7	-14.7	-0.2	2.4	6.0	1.1
CN1CCN(C(=O)/C(=C\c2cccs2)NC(=O)c2ccccc2)CC1	-0.7	-3.6	27.2*	5.5	5.7	1.6
Cc1nn(CC(=O)Nc2nccs2)c(C)c1[N+](=O)[O-]	1.7	2.5	-0.1	-3.1	6.7	-2.0
F[B-](F)(F)COCc1ccccc1C#Cc1ccccc1	nt	nt	1.2	nt	nt	nt
COc1ccc(C(=O)c2c(-c3ccc(OC)cc3)oc3ccccc23)cc1	-2.5	nt	0.0	nt	nt	-17.6
N#CC(C(=O)Nc1ccc(Cl)cc1)=C1Nc2ccccc2N1	23.8*	0.8	nt	-2.7	25.1	-6.5
CC(=O)Nc1ccc(S(=O)(=O)c2ccc(N)cc2)cc1	-0.5	3.9	-0.3	-9.5	2.3	15.3
Cc1ccc([N+](=O)[O-])cc1N	-4.9	-5.3	43.5*	1.7	1.6	-14.1
O=C(C[C@@H]1CC[C@@H](NC(=O)CCN2CCCCC2)[C@@H](CO)O1)NCc1ccc(Cl)c(Cl)c1	nt	nt	-0.4	nt	nt	nt
COc1ccc(NC(=O)Nc2ccc3c(c2)C(=O)N([C@H](C)CO)C[C@@H](C)[C@H](CN(C)Cc2ccccc2)OCCCC[C@@H](C)O3)cc1	nt	nt	0.3	nt	nt	nt
O=C(C[C@H]1C[C@@H]2c3cc(NS(=O)(=O)c4ccc(F)cc4)ccc3O[C@@H]2[C@H](CO)O1)NCCc1ccccc1	nt	nt	-0.4	nt	nt	nt
O=C(c1ccccc1F)N1CC[C@@H]2[C@H](CO)Nc3ccc(-c4ccc(F)cc4)cc3[C@@H]21	nt	nt	0.1	nt	nt	nt
COc1ccc2nc(N/C(N)=N/C(=S)Nc3ccccc3)nc(C)c2c1	18.6*	-3.4	4.1*	-42.3	-12.7	-1.8
O=C1NC(=S)SC1=Cc1ccccc1Cl	-4.9	nt	42.7	nt	nt	nt
O=C(/C=C\c1cn(-c2ccccc2)nc1-c1ccccc1)Nc1nccs1	27.5*	-0.2	nt	1.6	7.7	-4.7
Cc1c(NC(=O)COC(=O)C2(c3ccccc3F)CCCC2)c(=O)n(-c2ccccc2)n1C	-5.2	-19.4	43.1*	-17.0	1.2	-14.4
FC(F)(F)c1ccc(/C=N/N2CCN(Cc3cccc4ccccc34)CC2)cc1	2.3	2.1	nt	-1.0	10.0	15.8
CCCN(C)C[C@H]1Oc2cc(C#CC(C)(C)O)ccc2S(=O)(=O)N([C@H](C)CO)C[C@H]1C	nt	nt	0.7	nt	nt	nt
O=C(Nc1ccc2c(c1)OCCO2)c1cc(-c2ccccn2)nc2ccc(Br)cc12	2.5	2.3	43.6*	0.7	4.6	16.1
Cc1noc(C)c1NC(=O)Nc1ccc2c(c1)CC(=O)N([C@H](C)CO)C[C@H](C)[C@@H](CN(C)Cc1ccc3c(c1)OCO3)O2	nt	nt	0.1	nt	nt	nt
COc1cc(OC)c(C(=O)OCN2C(=O)c3ccccc3C2=O)cc1OC	-0.6	-22.0	-0.3	2.8	-1.2	5.9
SMILES	NR3A LBD binder	FID counter	FGF22 binding	HCV NS3 hel inh	EBNA-1 inh	ZTA counter
C[C@H](CO)N1C[C@H](C)[C@@H](CN(C)Cc2ccc(-c3ccccc3)cc2)Oc2c(NC(=O)C3CC3)cccc2C1=O	nt	nt	147.9*	nt	nt	nt
Cc1ccc(C)c(NC(=O)CSc2nnc(-c3n[nH]c4ccccc34)o2)c1	-7.7	-9.3	nt	-5.9	-5.6	-10.0
Cc1onc(-c2ccccc2)c1C(=O)OCC(=O)Nc1ccc(OC(F)(F)F)cc1	12.1*	nt	0.2	nt	nt	10.3
Nc1c(Cl)ncnc1N/N=C/c1ccc(O)cc1	13.7*	3.0	-0.1	1.9	3.8	15.0
COc1ccccc1-c1cn(CC[C@@H]2CC[C@H](NS(=O)(=O)c3ccccc3C)[C@@H](CO)O2)nn1	nt	nt	-0.1	nt	nt	nt
COc1ccc(S(=O)(=O)Nc2ccc3c(c2)C(=O)N([C@H](C)CO)C[C@@H](C)[C@H](CN(C)C(=O)NC2CCCCC2)OCCCC[C@@H](C)O3)cc1	nt	nt	0.1	nt	nt	nt
O=C(OCCC12CC3CC(CC(C3)C1)C2)c1ccc(NCc2cc(O)ccc2O)cc1	26.8*	nt	0.2	nt	nt	nt
CCN1C(=O)C(CC(=O)Nc2ccc(OC)cc2)N(CCc2ccccc2F)C1=S (stereo not given)	-2.1	-18.2	0.1	-11.7	-9.8	3.5
Cc1ccc(CNS(=O)(=O)c2ccccc2[N+](=O)[O-])cc1	1.3	2.5	43.5*	6.7	-1.0	24.1
CCN(C[C@H]1N[C@@](C)(C(=O)OC)[C@H]2C(=O)N(C)C(=O)[C@@H]12)C(C)=O	0.9	nt	43.5*	nt	nt	nt
Cc1ccc2[nH]c(C(=O)N/N=C/c3ccc([N+](=O)[O-])cc3)c(C)c2c1	19.9*	2.3	0.0	-16.7	nt	nt
COc1ccc(NC(=O)c2cc(-c3ccccc3O)n[nH]2)cc1Cl	26.0*	-19.1	0.0	-0.1	nt	nt
Cc1ccccc1-c1ccc([C@H]2[C@@H](CO)N3CCCCN(C(=O)NC4CCCC4)C[C@@H]23)cc1	nt	nt	0.0	nt	nt	nt
O=C(Nc1cccc(-c2nc3ccccc3[nH]2)c1)c1cccc(NC(=O)c2ccco2)c1	19.5*	4.3	nt	-34.6	25.8	10.6
CSCCC(NC(=O)c1ccccc1)C(=O)N(C)CC(=O)Nc1ccc(N2CCOCC2)cc1 (stereo not given)	12.6*	-32.3	0.0	1.0	1.4	4.0
CCC(=O)N[C@@H]1C=C[C@@H](CC(=O)NCc2cc(F)cc(F)c2)O[C@@H]1CO	nt	nt	-0.2	nt	nt	nt
Cc1cc(=O)[nH]c(-c2ccc(Cl)cc2)n1	-0.2	2.2	-0.1	4.9	6.5	-7.5
CCCNC(=O)[C@@H]1[C@@H](CO)[C@@H]2Cn3c(cccc3=O)[C@H]1N2Cc1cc(F)ccc1F	nt	nt	-0.1	nt	nt	nt
CCOc1ccc(NC(=O)Nc2ccc3nsnc3c2)cc1	25.6*	8.2	0.2	3.7	1.2	-16.1
O=C(CCc1ccccc1)NNC(=O)COc1ccccc1	12.7*	-5.7	nt	5.3	-3.0	12.0
Cc1ccc2nc(CSc3nc(C)ccc3C#N)[nH]c2c1	28.9*	1.7	0.0	7.8	4.6	6.7
COC(=O)c1cc(C(=O)Nc2nnc(CC(C)(C)C)s2)cc([N+](=O)[O-])c1	-7.2	0.9	nt	10.3	-3.6	14.9
CN1CCN(C(=O)C[C@H]2CC[C@H]3[C@@H](COC[C@@H](O)CN3Cc3cccc(F)c3)O2)CC1	nt	nt	43.2*!	nt	nt	nt

High-throughput results: PubChem, several laboratories
